Test results: ChEMBL document CHEMBL5260822, “Structure-based design and synthesis of 2,4-diaminopyrimidines as EGFR L858R/T790M selective inhibitors for NSCLC” (Eur J Med Chem, 2017)

Columns and labels:
A-431 = test: Antiproliferative activity against human A-431 cells harboring wild type EGFR assessed as inhibition of cell proliferation incubated for 72 hrs by sulforhodamine B colorimetric assay; type: functional, cell-based; details: A-431, 72 h
NCI-H1975 = test: Antiproliferative activity against human NCI-H1975 cells harboring EGFR L858R/T790M double mutant assessed as inhibition of cell proliferation incubated for 72 hrs by sulforhodamine B colorimetric assay; type: functional, cell-based; details: NCI-H1975, 72 h
[1] = molecular target: Epidermal growth factor receptor (Homo sapiens, UniProt P00533); test: Inhibition of wild type EGFR (unknown origin) expressed in baculovirus expression system by ELISA
Sequence of Epidermal growth factor receptor (Homo sapiens, UniProt P00533) (P00533 whole entry): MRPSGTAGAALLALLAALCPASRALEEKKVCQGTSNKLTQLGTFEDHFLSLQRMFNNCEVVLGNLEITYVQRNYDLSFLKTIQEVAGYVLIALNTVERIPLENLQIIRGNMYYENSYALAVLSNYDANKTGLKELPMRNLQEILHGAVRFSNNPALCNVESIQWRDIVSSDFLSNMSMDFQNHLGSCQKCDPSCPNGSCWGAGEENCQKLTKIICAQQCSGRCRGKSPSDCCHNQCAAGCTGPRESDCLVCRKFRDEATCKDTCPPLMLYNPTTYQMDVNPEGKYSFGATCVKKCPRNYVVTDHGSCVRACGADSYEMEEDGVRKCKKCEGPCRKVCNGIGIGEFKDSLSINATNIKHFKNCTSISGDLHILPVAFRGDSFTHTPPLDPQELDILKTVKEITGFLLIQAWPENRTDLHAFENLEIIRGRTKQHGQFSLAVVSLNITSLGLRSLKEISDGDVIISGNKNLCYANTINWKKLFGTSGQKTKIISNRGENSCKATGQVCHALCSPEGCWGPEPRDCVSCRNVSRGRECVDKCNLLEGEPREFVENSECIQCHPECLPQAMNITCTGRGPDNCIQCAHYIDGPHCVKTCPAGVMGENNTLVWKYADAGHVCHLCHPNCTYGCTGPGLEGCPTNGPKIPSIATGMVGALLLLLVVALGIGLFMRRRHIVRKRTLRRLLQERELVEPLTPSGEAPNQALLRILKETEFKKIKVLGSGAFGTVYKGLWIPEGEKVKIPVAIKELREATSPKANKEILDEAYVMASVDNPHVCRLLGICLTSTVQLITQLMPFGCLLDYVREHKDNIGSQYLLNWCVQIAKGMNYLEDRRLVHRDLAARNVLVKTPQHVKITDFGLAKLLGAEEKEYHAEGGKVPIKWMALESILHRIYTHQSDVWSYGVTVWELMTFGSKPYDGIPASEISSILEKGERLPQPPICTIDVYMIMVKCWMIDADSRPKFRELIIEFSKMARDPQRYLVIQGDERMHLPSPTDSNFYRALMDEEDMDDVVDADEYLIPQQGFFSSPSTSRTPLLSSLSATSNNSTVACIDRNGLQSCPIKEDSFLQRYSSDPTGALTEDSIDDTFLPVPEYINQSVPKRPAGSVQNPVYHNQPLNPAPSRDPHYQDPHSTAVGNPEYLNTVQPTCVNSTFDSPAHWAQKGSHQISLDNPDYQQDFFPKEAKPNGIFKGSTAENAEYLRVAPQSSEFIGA

[2] = molecular target: Epidermal growth factor receptor (Homo sapiens, UniProt P00533, L858R/T790M); test: Inhibition of EGFR L858R/T790M mutant (unknown origin) expressed in baculovirus expression system by ELISA
Sequence of Epidermal growth factor receptor (Homo sapiens, UniProt P00533, L858R/T790M) (P00533 25-1210 T790M/L858R limits assumed): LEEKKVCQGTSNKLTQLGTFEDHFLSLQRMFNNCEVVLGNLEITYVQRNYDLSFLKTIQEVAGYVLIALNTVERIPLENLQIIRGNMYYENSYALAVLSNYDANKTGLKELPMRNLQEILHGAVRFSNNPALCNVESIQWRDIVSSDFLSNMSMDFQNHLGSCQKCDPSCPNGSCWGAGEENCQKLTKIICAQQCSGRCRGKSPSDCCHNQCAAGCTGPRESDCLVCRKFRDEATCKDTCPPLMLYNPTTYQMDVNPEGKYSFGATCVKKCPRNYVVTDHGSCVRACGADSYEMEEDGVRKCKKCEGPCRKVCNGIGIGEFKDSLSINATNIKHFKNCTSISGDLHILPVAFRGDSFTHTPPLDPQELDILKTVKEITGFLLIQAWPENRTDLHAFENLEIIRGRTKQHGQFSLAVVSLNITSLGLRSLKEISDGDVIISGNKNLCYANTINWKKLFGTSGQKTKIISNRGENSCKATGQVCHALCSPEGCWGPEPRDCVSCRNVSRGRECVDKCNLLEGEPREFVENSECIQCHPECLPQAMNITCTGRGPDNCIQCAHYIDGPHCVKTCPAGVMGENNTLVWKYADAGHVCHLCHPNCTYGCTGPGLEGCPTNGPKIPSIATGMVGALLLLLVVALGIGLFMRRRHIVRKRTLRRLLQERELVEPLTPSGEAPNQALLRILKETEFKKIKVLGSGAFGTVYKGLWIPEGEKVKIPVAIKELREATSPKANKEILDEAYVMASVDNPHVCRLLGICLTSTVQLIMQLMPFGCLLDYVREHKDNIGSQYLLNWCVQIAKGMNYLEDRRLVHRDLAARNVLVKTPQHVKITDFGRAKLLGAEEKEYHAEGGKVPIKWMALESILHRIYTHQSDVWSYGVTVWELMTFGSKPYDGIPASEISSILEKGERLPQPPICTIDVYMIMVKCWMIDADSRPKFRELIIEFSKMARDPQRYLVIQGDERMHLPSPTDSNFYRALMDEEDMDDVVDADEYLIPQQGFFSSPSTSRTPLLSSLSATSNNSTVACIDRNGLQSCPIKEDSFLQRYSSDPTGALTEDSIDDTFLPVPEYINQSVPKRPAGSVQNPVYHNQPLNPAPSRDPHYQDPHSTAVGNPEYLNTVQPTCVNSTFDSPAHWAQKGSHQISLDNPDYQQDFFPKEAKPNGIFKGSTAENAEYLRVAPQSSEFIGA

[3] = molecular target: Epidermal growth factor receptor (Homo sapiens, UniProt P00533, T790M); test: Inhibition of EGFR T790M mutant (unknown origin) expressed in baculovirus expression system by ELISA
Sequence of Epidermal growth factor receptor (Homo sapiens, UniProt P00533, T790M) (P00533 25-1210 T790M limits assumed): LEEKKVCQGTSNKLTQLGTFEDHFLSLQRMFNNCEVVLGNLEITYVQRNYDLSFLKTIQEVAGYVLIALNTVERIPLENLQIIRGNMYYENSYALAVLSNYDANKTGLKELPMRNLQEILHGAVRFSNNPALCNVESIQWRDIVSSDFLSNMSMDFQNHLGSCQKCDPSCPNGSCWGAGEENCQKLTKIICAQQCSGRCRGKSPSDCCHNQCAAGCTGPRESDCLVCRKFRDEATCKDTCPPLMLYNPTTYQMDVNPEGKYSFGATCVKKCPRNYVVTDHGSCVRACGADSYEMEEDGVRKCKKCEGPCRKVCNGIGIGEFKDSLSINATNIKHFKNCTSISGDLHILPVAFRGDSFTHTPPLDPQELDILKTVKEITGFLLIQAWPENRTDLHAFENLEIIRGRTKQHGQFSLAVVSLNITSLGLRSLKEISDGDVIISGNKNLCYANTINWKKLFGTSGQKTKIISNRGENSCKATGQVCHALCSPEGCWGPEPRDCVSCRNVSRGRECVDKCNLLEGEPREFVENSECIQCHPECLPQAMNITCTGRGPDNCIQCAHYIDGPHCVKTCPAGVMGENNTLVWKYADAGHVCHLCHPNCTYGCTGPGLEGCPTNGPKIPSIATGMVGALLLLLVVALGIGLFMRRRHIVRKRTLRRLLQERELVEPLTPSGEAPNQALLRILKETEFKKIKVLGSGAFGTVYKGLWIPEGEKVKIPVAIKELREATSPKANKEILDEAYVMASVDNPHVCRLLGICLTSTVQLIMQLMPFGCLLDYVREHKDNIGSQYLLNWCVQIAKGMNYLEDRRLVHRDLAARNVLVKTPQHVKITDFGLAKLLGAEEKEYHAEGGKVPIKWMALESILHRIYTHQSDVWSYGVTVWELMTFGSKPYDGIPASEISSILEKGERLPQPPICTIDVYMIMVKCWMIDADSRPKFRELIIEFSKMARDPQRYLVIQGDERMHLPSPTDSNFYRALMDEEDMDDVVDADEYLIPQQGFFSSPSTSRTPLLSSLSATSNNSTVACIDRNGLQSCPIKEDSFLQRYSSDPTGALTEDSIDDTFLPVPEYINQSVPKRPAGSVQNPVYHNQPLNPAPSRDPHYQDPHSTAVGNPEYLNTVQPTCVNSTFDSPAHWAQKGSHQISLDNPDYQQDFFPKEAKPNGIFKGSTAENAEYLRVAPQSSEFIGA

Homo sapiens = species on record: Homo sapiens; test: Selectivity ratio, ratio of IC50 for inhibition of wild type EGFR (unknown origin) to IC50 for inhibition of EGFR L858R/T790M mutant (unknown origin)
Method in brief: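 EGFR WT and L858R/T790M kinase domains expressed in a baculovirus system and purified on Ni-NTA. Kinase activity measured by ELISA-based EGFR tyrosine kinase assay; at least three independent determinations, mean ± SD.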

Structure (SMILES)	IC50 (A-431) [nM]	IC50 (NCI-H1975) [nM]	IC50 [1] [nM]	IC50 [2] [nM]	IC50 [3] [nM]	Ratio IC50 (Homo sapiens)
C=CC(=O)Nc1cc(Nc2ncc(Br)c(Nc3ccc4ccn(C)c4c3)n2)ccc1N1CCN(C)CC1	200	190				
CN1CCN(c2ccc(Nc3ncc(C(F)(F)F)c(Nc4ccc5[nH]ccc5c4)n3)cc2)CC1			> 1000	121	102	
CC(=O)N1CCc2ccc(Nc3nc(Nc4ccc(N5CCN(C)CC5)cc4)ncc3Br)cc21			5700	8600		
CN1CCN(c2ccc(Nc3ncc(F)c(Nc4ccc5[nH]ccc5c4)n3)cc2)CC1			> 1000	181	232	
C=CC(=O)Nc1cccc(Oc2nc(Nc3ccc(N4CCN(C)CC4)cc3OC)ncc2Cl)c1	1300	128				
C=CC(=O)Nc1cc(Nc2ncc(Br)c(Nc3ccc4c(c3)CCC4)n2)ccc1N1CCN(C)CC1	135	306	466	27.7		
CN1CCN(c2ccc(Nc3ncc(Br)c(Nc4ccc5cc[nH]c5c4)n3)cc2)CC1			1400	19		74
CN1CCN(c2ccc(Nc3ncc(Br)c(Nc4ccc5ncccc5c4)n3)cc2)CC1			> 10000	7800		
CN1CCN(c2ccc(Nc3ncc(Br)c(Nc4ccc5c(c4)CCC5)n3)cc2)CC1			6800	35		194
C=CC(=O)Nc1cc(Nc2ncc(Br)c(Nc3ccc4cc[nH]c4c3)n2)ccc1N(C)CCN(C)C	143	111	8.7	200		
C=CC(=O)Nc1cc(Nc2ncc(Br)c(Nc3ccc4cc[nH]c4c3)n2)ccc1N1CCN(C)CC1	108	451	234	16.4		
CN1CCN(c2ccc(Nc3ncc(Br)c(Nc4ccc5cn[nH]c5c4)n3)cc2)CC1			1100	43		26
Cc1cnc(Nc2ccc(N3CCN(C)CC3)cc2)nc1Nc1ccc2[nH]ccc2c1			> 1000	171	197	
CN1CCN(c2ccc(Nc3ncc(Br)c(Nc4ccc5ccn(C)c5c4)n3)cc2)CC1			1300	21		62
C=CC(=O)Nc1cc(Nc2ncc(Br)c(Nc3ccc4c(c3)CCC4)n2)ccc1N(C)CCN(C)C	256	106	26.2	0.6		
CN1CCN(c2ccc(Nc3ncc([N+](=O)[O-])c(Nc4ccc5[nH]ccc5c4)n3)cc2)CC1			> 1000	906	> 1000	
CN1CCN(c2ccc(Nc3ncc(Br)c(Nc4ccc5[nH]ncc5c4)n3)cc2)CC1			393	39		10
CC(=O)N1CCc2cc(Nc3nc(Nc4ccc(N5CCN(C)CC5)cc4)ncc3Br)ccc21			14300	6000		2
CN1CCN(c2ccc(Nc3nccc(Nc4ccc5[nH]ccc5c4)n3)cc2)CC1			49	220	100	
CN1CCN(c2ccc(Nc3ncc(Cl)c(Nc4ccc5[nH]ccc5c4)n3)cc2)CC1			557	46	105	
COc1cnc(Nc2ccc(N3CCN(C)CC3)cc2)nc1Nc1ccc2[nH]ccc2c1			> 1000	155	224	
CN1CCN(c2ccc(Nc3ncc(Br)c(Nc4ccc5[nH]ccc5c4)n3)cc2)CC1			> 1000	35	53	23
CN1CCN(c2ccc(Nc3ncc(Br)c(Nc4ccc5[nH]c(Cc6cccc(F)c6)cc5c4)n3)cc2)CC1			325	49		7
CN1CCN(c2ccc(Nc3ncc(Br)c(Nc4ccc5nccnc5c4)n3)cc2)CC1			408	236		2
